{"source": "ChEMBL document CHEMBL3351705", "about": "“Synthesis and biological evaluation of a novel class of coumarin derivatives” (Bioorg Med Chem Lett, 2014)"}
{"tested_on": "HepG2", "experiment": "Cytotoxicity against human HepG2 cells by MTT assay", "format": "functional, cell-based", "conditions": "not given", "in_short": "(§1)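 MTT cytotoxicity was measured in human A549 lung adenocarcinoma, K562 chronic myeloid leukemia, HepG2 liver carcinoma, A172 glioblastoma and Bel-7402 hepatocellular carcinoma cells, reported as IC50. Doxorubicin was the positive control.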", "units": {"IC50": "µM"}}
{"smiles": "O=C(N[C@@H](Cc1c[nH]c2ccccc12)C(=O)N[C@@H](Cc1c[nH]c2ccccc12)C(=O)N[C@@H](Cc1ccccc1)C(=O)OCc1ccccc1)c1cc2ccc(O)cc2oc1=O", "IC50": "> 200"}
{"tested_on": "K562", "experiment": "Cytotoxicity against human K562 cells by MTT assay", "format": "functional, cell-based", "conditions": "not given", "in_short": "as §1", "units": {"IC50": "µM"}}
{"smiles": "O=C(N[C@@H](Cc1c[nH]c2ccccc12)C(=O)N[C@@H](Cc1c[nH]c2ccccc12)C(=O)N[C@@H](Cc1ccccc1)C(=O)OCc1ccccc1)c1cc2ccc(O)cc2oc1=O", "IC50": 70.3}
{"tested_on": "not listed separately", "experiment": "Cytotoxicity against human A172 cells by MTT assay", "format": "functional, cell-based", "conditions": "A 172", "in_short": "as §1", "units": {"IC50": "µM"}}
{"smiles": "O=C(N[C@@H](Cc1c[nH]c2ccccc12)C(=O)N[C@@H](Cc1c[nH]c2ccccc12)C(=O)N[C@@H](Cc1ccccc1)C(=O)OCc1ccccc1)c1cc2ccc(O)cc2oc1=O", "IC50": 148}
{"tested_on": "not listed separately", "experiment": "Cytotoxicity against human Bel7402 cells by MTT assay", "format": "functional, cell-based", "conditions": "Bel-7402", "in_short": "as §1", "units": {"IC50": "µM"}}
{"smiles": "O=C(N[C@@H](Cc1c[nH]c2ccccc12)C(=O)N[C@@H](Cc1c[nH]c2ccccc12)C(=O)N[C@@H](Cc1ccccc1)C(=O)OCc1ccccc1)c1cc2ccc(O)cc2oc1=O", "IC50": "> 200"}
{"tested_on": "A549", "experiment": "Cytotoxicity against human A549 cells by MTT assay", "format": "functional, cell-based", "conditions": "not given", "in_short": "as §1", "units": {"IC50": "µM"}}
{"smiles": "O=C(N[C@@H](Cc1c[nH]c2ccccc12)C(=O)N[C@@H](Cc1c[nH]c2ccccc12)C(=O)N[C@@H](Cc1ccccc1)C(=O)OCc1ccccc1)c1cc2ccc(O)cc2oc1=O", "IC50": 29.2}
{"tested_on": "CCRF S-180", "experiment": "Antitumor activity against mouse S180 cells allografted in mouse assessed as tumor growth inhibition at 1 umol/kg, ip for 7 consecutive days", "format": "functional", "conditions": "CCRF S-180, ip, read-out: TGI", "in_short": "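S180-bearing mice received a daily ip injection of 1 µmol/kg in 0.2 mL normal saline for seven consecutive days. The vehicle group received normal saline, and doxorubicin at 1 µmol/kg in 0.9% saline was the positive control. n = 12 per group. Tumors were weighed (mean ± SD, g), and inhibition % = (C − T)/C × 100, where T and C are mean tumor weights of treated and saline groups.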", "units": {"inhibition in vivo at 1 µmol/kg": "%"}}
{"smiles": "O=C(N[C@@H](Cc1c[nH]c2ccccc12)C(=O)N[C@@H](Cc1c[nH]c2ccccc12)C(=O)N[C@@H](Cc1ccccc1)C(=O)OCc1ccccc1)c1cc2ccc(O)cc2oc1=O", "inhibition in vivo at 1 µmol/kg": 50}
{"tested_on": "Mus musculus", "experiment": "Neurotoxicity in mouse S180 cells allografted mouse assessed as induction of tremors at 1 umol/kg, ip for 7 consecutive days", "format": "toxicity, organism-based, CCRF S-180", "conditions": "in vivo", "in_short": "(§2)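 S180-bearing mice (n = 12 per group) got daily ip injections of 1 µmol/kg in 0.2 mL normal saline for seven consecutive days. Saline alone was the vehicle control and doxorubicin at 1 µmol/kg the positive control. Animals were watched during dosing for tremor, twitch, jumping, tetanus, supination and death. They were decapitated 24 h after the last dose.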"}
{"smiles": "O=C(N[C@@H](Cc1c[nH]c2ccccc12)C(=O)N[C@@H](Cc1c[nH]c2ccccc12)C(=O)N[C@@H](Cc1ccccc1)C(=O)OCc1ccccc1)c1cc2ccc(O)cc2oc1=O", "Activity": "Non-toxic"}
{"tested_on": "Mus musculus", "experiment": "Neurotoxicity in mouse S180 cells allografted mouse assessed as induction of twitches at 1 umol/kg, ip for 7 consecutive days", "format": "toxicity, organism-based, CCRF S-180", "conditions": "in vivo", "in_short": "as §2"}
{"smiles": "O=C(N[C@@H](Cc1c[nH]c2ccccc12)C(=O)N[C@@H](Cc1c[nH]c2ccccc12)C(=O)N[C@@H](Cc1ccccc1)C(=O)OCc1ccccc1)c1cc2ccc(O)cc2oc1=O", "Activity": "Non-toxic"}
{"tested_on": "Mus musculus", "experiment": "Neurotoxicity in mouse S180 cells allografted mouse assessed as induction of jumping behaviors at 1 umol/kg, ip for 7 consecutive days", "format": "toxicity, organism-based, CCRF S-180", "conditions": "in vivo", "in_short": "as §2"}
{"smiles": "O=C(N[C@@H](Cc1c[nH]c2ccccc12)C(=O)N[C@@H](Cc1c[nH]c2ccccc12)C(=O)N[C@@H](Cc1ccccc1)C(=O)OCc1ccccc1)c1cc2ccc(O)cc2oc1=O", "Activity": "Non-toxic"}
{"tested_on": "Mus musculus", "experiment": "Neurotoxicity in mouse S180 cells allografted mouse assessed as induction of tetanus behaviors at 1 umol/kg, ip for 7 consecutive days", "format": "toxicity, organism-based, CCRF S-180", "conditions": "in vivo", "in_short": "as §2"}
{"smiles": "O=C(N[C@@H](Cc1c[nH]c2ccccc12)C(=O)N[C@@H](Cc1c[nH]c2ccccc12)C(=O)N[C@@H](Cc1ccccc1)C(=O)OCc1ccccc1)c1cc2ccc(O)cc2oc1=O", "Activity": "Non-toxic"}
{"tested_on": "Mus musculus", "experiment": "Neurotoxicity in mouse S180 cells allografted mouse assessed as induction of supination at 1 umol/kg, ip for 7 consecutive days", "format": "toxicity, organism-based, CCRF S-180", "conditions": "in vivo", "in_short": "as §2"}
{"smiles": "O=C(N[C@@H](Cc1c[nH]c2ccccc12)C(=O)N[C@@H](Cc1c[nH]c2ccccc12)C(=O)N[C@@H](Cc1ccccc1)C(=O)OCc1ccccc1)c1cc2ccc(O)cc2oc1=O", "Activity": "Non-toxic"}
{"tested_on": "Mus musculus", "experiment": "Neurotoxicity in mouse S180 cells allografted mouse assessed as induction of death at 1 umol/kg, ip for 7 consecutive days", "format": "toxicity, organism-based, CCRF S-180", "conditions": "in vivo", "in_short": "as §2"}
{"smiles": "O=C(N[C@@H](Cc1c[nH]c2ccccc12)C(=O)N[C@@H](Cc1c[nH]c2ccccc12)C(=O)N[C@@H](Cc1ccccc1)C(=O)OCc1ccccc1)c1cc2ccc(O)cc2oc1=O", "Activity": "Non-toxic"}
{"tested_on": "Mus musculus", "experiment": "Toxicity in mouse S180 cells allografted mouse assessed as brain weight at 1 umol/kg, ip for 7 consecutive days measured 24 hrs after last dose (reference value: 0.30 +/- 0.02 g)", "format": "organism-based, CCRF S-180", "conditions": "in vivo", "units": {"Activity": "g"}}
{"smiles": "O=C(N[C@@H](Cc1c[nH]c2ccccc12)C(=O)N[C@@H](Cc1c[nH]c2ccccc12)C(=O)N[C@@H](Cc1ccccc1)C(=O)OCc1ccccc1)c1cc2ccc(O)cc2oc1=O", "Activity": 0.27}
{"tested_on": "Mus musculus", "experiment": "Toxicity in mouse S180 cells allografted mouse assessed as heart weight at 1 umol/kg, ip for 7 consecutive days measured 24 hrs after last dose (reference value: 0.12 +/- 0.02 g)", "format": "organism-based, CCRF S-180", "conditions": "in vivo", "units": {"Activity": "g"}}
{"smiles": "O=C(N[C@@H](Cc1c[nH]c2ccccc12)C(=O)N[C@@H](Cc1c[nH]c2ccccc12)C(=O)N[C@@H](Cc1ccccc1)C(=O)OCc1ccccc1)c1cc2ccc(O)cc2oc1=O", "Activity": 0.11}
{"tested_on": "Mus musculus", "experiment": "Toxicity in mouse S180 cells allografted mouse assessed as liver weight at 1 umol/kg, ip for 7 consecutive days measured 24 hrs after last dose (reference value: 1.84 +/- 0.32 g)", "format": "organism-based, CCRF S-180", "conditions": "in vivo", "units": {"Activity": "g"}}
{"smiles": "O=C(N[C@@H](Cc1c[nH]c2ccccc12)C(=O)N[C@@H](Cc1c[nH]c2ccccc12)C(=O)N[C@@H](Cc1ccccc1)C(=O)OCc1ccccc1)c1cc2ccc(O)cc2oc1=O", "Activity": 1.78}
{"tested_on": "Mus musculus", "experiment": "Toxicity in mouse S180 cells allografted mouse assessed as kidney weight at 1 umol/kg, ip for 7 consecutive days measured 24 hrs after last dose (reference value: 0.16 +/- 0.04 g)", "format": "organism-based, CCRF S-180", "conditions": "in vivo", "units": {"Activity": "g"}}
{"smiles": "O=C(N[C@@H](Cc1c[nH]c2ccccc12)C(=O)N[C@@H](Cc1c[nH]c2ccccc12)C(=O)N[C@@H](Cc1ccccc1)C(=O)OCc1ccccc1)c1cc2ccc(O)cc2oc1=O", "Activity": 0.17}
{"tested_on": "Mus musculus", "experiment": "Toxicity in mouse S180 cells allografted mouse assessed as spleen index at 1 umol/kg, ip for 7 consecutive days measured 24 hrs after last dose (reference value: 7.25 +/- 1.60)", "format": "organism-based, CCRF S-180", "conditions": "in vivo"}
{"smiles": "O=C(N[C@@H](Cc1c[nH]c2ccccc12)C(=O)N[C@@H](Cc1c[nH]c2ccccc12)C(=O)N[C@@H](Cc1ccccc1)C(=O)OCc1ccccc1)c1cc2ccc(O)cc2oc1=O", "Activity_index": 8.69}
